In ChEMBL document CHEMBL1955823, “Imidazo[1,2-a]pyrazines as novel PI3K inhibitors” (Bioorg Med Chem Lett, 2012):
pIC50, pKi: −log10 of the molar value.

Experiments:
[1] = target: T1, PI3-kinase p110-alpha/p85-alpha (Homo sapiens, UniProt P42336); assay: Inhibition of human PI3K p110alpha/p85alpha; format: protein-complex assay; conditions: read-out: Ki(app)
[2] = target: Dual specificity mitogen-activated protein kinase kinase 1 (Homo sapiens) (UniProt Q02750); assay: Inhibition of MEK1 at 5 to 10 uM
[3] = target: Serine/threonine-protein kinase pim-2 (Homo sapiens) (UniProt Q9P1W9); assay: Inhibition of PIM2 at 5 to 10 uM
[4] = target: Ribosomal protein S6 kinase alpha-1 (Homo sapiens) (UniProt Q15418); assay: Inhibition of RPS6KA1 at 5 to 10 uM
[5] = test system: Serine/threonine-protein kinase B-raf (Homo sapiens), P15056 [V600E]; assay: Inhibition of BRAF V600E mutant at 5 to 10 uM
Homo sapiens = organism: Homo sapiens; assay: Selectivity ratio of Kiapp for human PI3K p110alpha/p85alpha to Kiapp for human PI3K p110delta/p85alpha
[6] = target: T2, NUAK family SNF1-like kinase 1 (Homo sapiens) (UniProt O60285); assay: Inhibition of ARK5 at 5 to 10 uM
T2 sequence (whole entry): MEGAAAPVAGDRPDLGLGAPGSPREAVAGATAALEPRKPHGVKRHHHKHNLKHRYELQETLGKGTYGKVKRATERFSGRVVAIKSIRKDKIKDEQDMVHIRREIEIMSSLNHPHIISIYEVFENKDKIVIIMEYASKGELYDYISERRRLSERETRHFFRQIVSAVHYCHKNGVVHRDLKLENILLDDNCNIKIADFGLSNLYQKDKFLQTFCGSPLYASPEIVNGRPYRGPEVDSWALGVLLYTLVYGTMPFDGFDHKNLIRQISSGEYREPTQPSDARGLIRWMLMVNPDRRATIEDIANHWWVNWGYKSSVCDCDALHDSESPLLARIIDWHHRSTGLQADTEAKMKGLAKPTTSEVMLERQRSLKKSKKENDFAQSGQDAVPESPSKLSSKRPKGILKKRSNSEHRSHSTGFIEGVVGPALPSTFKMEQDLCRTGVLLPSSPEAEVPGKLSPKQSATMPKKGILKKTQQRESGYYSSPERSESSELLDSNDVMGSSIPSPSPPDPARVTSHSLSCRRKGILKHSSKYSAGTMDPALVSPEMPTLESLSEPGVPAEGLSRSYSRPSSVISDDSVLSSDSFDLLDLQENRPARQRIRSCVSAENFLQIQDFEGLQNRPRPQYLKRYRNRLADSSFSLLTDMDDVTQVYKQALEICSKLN

[7] = target: Tyrosine-protein kinase JAK2 (Homo sapiens) (UniProt O60674); assay: Inhibition of JAK2 at 5 to 10 uM
[8] = Inhibition of PDGFR at 5 to 10 uM
[9] = target: Phosphatidylinositol 4,5-bisphosphate 3-kinase catalytic subunit gamma isoform (Homo sapiens, UniProt P48736); assay: Inhibition of human PI3K p110gamma; conditions: read-out: Ki(app)
[10] = target: Serine/threonine-protein kinase mTOR (Homo sapiens, UniProt P42345); assay: Inhibition of mTOR
How it was run: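 mTOR (FRAP1) kinase assay using GFP-4E-BP1 substrate and a Tb-labelled anti-phospho-4E-BP1 (Thr46) antibody in a TR-FRET format, under the manufacturer's conditions; averages of two independent experiments run in duplicate.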

[11] = target: PI3-kinase p110-delta/p85-alpha (Homo sapiens, UniProt O00329); assay: Inhibition of human PI3K p110delta/p85alpha; format: protein-complex assay; conditions: read-out: Ki(app)
[12] = target: Fibroblast growth factor receptor 1 (Homo sapiens) (UniProt P11362); assay: Inhibition of FGF-R1 at 5 to 10 uM
[13] = target: Receptor-type tyrosine-protein kinase FLT3 (Homo sapiens) (UniProt P36888); assay: Inhibition of FLT3 at 5 to 10 uM
[14] = target: Casein kinase I isoform alpha (Homo sapiens) (UniProt P48729); assay: Inhibition of CK1alpha1 at 5 to 10 uM
[15] = target: T1, PI3-kinase p110-alpha/p85-alpha; assay: Inhibition of PI3K p110alpha/p85alpha; format: protein-complex assay
How it was run: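 Biochemical kinase assay following the kit manufacturer's protocol with a modified kinase buffer (50 mM HEPES pH 7.5, 3 mM MgCl2, 100 mM NaCl, 1 mM EGTA, 0.04% CHAPS, 2 mM TCEP, 0.01 mg/ml BGG); 10 nM enzyme; ATP 50 µM; values are averages of two independent experiments, each in duplicate.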

[16] = Metabolic stability in human liver microsomes assessed as compound remaining at 1 uM after 30 mins
CYP2D6 = CYP2D6 (Homo sapiens, UniProt P10635); assay: Inhibition of CYP2D6 at 10 uM; format: ADME
How it was run: (§1)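 CYP isoform panel (1A2, 2C9, 2C19, 2D6, 3A4); percent inhibition recorded at 10 µM test compound; run in duplicate by an outside contractor.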

CYP2C19 = CYP2C19 (Homo sapiens, UniProt P33261); assay: Inhibition of CYP2C19 at 10 uM; format: ADME; how it was run: as §1
CYP2C9 = CYP2C9 (Homo sapiens, UniProt P11712); assay: Inhibition of CYP2C9 at 10 uM; format: ADME; how it was run: as §1
CYP1A2 = target: T3, CYP1A2 (Homo sapiens, UniProt P05177); assay: Inhibition of CYP1A2 at 10 uM; format: ADME; how it was run: as §1
T3 sequence (P05177 whole entry): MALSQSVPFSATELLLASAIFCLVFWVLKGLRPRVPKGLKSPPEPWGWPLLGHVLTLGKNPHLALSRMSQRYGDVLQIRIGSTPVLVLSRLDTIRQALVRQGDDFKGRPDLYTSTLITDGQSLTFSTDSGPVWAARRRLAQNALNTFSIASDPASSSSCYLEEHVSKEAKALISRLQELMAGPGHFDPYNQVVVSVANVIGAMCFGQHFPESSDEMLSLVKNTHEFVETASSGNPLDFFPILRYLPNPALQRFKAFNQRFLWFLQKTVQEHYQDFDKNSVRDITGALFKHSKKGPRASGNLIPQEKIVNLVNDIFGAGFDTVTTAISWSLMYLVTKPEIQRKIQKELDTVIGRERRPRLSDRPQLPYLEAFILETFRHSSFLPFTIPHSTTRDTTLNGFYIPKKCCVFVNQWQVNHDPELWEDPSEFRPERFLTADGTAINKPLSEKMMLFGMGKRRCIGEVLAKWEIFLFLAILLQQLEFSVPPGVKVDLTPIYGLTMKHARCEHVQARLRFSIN

[17] = Metabolic stability in mouse liver microsomes assessed as compound remaining at 1 uM after 30 mins
CYP3A4 = CYP3A4 (Homo sapiens, UniProt P08684); assay: Inhibition of CYP3A4 at 10 uM; format: ADME; how it was run: as §1

Sequence of PI3-kinase p110-delta/p85-alpha (P27986 whole entry): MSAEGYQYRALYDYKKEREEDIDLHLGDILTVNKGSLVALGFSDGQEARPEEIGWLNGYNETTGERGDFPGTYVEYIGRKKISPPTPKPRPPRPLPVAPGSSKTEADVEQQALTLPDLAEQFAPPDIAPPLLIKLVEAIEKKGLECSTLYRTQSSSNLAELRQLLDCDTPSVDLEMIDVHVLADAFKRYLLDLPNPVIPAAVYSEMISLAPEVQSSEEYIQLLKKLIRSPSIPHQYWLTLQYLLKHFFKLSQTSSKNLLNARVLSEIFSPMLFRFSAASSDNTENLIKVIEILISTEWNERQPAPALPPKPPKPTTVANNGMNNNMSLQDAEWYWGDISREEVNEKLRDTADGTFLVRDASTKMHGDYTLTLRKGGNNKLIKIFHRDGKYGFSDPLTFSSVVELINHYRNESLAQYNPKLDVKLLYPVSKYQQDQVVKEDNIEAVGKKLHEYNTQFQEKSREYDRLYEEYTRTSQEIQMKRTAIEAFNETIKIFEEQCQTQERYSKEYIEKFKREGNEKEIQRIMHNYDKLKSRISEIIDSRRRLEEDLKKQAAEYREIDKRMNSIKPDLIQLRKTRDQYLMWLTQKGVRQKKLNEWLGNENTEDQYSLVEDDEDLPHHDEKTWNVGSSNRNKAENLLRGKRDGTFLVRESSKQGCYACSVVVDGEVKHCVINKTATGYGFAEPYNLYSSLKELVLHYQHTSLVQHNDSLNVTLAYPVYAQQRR
Sequence of PI3-kinase p110-delta/p85-alpha (O00329 whole entry): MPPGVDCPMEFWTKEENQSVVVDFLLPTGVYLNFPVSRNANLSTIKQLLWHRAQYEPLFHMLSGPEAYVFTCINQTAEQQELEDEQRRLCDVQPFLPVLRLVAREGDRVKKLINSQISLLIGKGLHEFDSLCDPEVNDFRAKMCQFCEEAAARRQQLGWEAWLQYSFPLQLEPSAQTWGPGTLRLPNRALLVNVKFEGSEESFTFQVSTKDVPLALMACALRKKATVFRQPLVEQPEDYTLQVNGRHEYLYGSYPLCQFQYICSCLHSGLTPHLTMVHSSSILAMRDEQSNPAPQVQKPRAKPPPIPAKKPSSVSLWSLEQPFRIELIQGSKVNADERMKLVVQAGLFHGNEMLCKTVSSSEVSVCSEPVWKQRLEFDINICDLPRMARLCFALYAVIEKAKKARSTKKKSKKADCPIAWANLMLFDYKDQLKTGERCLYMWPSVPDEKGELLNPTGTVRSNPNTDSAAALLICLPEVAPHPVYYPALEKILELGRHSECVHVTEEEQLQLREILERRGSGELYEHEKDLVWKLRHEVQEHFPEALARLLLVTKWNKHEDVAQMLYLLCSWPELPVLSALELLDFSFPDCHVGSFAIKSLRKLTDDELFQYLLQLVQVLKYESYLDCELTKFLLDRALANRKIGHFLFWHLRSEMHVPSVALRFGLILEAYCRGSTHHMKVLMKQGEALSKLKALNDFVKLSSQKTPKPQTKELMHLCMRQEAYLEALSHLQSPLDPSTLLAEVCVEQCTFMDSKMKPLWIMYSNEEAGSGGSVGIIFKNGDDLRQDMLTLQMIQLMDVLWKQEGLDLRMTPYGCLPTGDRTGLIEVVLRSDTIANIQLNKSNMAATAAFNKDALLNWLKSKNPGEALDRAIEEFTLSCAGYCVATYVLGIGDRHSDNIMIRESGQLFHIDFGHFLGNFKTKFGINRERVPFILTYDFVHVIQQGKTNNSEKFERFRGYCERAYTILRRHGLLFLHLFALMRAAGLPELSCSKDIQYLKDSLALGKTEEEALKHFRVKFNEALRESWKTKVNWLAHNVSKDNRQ
T1 sequence (P27986 whole entry): as the sequence (P27986 whole entry) above
T1 sequence (P42336 whole entry): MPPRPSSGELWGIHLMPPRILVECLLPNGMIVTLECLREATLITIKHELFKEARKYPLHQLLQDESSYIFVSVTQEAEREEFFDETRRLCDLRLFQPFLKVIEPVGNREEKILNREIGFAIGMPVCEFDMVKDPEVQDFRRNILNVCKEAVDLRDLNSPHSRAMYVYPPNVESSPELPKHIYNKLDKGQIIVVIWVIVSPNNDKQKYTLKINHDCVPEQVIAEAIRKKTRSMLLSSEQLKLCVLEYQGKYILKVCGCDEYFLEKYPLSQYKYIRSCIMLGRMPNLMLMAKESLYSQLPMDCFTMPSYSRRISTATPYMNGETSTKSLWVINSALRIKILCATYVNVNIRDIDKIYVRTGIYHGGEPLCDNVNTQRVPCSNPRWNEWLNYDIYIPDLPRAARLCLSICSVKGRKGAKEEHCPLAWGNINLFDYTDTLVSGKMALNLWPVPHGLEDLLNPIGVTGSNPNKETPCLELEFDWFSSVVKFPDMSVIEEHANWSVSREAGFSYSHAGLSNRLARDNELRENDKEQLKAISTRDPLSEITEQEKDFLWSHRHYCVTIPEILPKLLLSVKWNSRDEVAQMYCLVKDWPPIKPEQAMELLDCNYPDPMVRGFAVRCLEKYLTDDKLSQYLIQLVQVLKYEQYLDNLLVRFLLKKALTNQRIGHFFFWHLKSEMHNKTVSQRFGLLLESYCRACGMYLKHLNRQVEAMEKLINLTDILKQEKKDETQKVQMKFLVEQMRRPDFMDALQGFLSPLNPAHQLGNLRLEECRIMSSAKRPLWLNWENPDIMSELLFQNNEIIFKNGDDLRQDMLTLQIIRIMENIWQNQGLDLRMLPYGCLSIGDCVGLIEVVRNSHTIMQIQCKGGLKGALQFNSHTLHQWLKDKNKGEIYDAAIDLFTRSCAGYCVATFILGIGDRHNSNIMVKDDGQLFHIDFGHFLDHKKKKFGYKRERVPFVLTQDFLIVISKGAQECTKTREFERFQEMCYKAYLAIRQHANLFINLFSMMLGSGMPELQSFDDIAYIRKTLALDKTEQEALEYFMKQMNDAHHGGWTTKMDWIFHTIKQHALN
Sequence of Casein kinase I isoform alpha (Homo sapiens) (P48729 2-337 limits assumed): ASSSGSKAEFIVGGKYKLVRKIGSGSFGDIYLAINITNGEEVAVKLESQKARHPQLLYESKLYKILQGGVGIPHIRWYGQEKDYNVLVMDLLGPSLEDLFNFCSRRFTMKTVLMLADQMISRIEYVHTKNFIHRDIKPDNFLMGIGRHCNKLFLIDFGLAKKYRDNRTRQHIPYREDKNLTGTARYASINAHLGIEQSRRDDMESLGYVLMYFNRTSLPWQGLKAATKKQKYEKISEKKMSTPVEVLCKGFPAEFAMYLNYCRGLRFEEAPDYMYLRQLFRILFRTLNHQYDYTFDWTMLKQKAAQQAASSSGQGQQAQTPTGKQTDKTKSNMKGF
Sequence of Serine/threonine-protein kinase B-raf (Homo sapiens), P15056 [V600E] (P15056 whole entry V600E): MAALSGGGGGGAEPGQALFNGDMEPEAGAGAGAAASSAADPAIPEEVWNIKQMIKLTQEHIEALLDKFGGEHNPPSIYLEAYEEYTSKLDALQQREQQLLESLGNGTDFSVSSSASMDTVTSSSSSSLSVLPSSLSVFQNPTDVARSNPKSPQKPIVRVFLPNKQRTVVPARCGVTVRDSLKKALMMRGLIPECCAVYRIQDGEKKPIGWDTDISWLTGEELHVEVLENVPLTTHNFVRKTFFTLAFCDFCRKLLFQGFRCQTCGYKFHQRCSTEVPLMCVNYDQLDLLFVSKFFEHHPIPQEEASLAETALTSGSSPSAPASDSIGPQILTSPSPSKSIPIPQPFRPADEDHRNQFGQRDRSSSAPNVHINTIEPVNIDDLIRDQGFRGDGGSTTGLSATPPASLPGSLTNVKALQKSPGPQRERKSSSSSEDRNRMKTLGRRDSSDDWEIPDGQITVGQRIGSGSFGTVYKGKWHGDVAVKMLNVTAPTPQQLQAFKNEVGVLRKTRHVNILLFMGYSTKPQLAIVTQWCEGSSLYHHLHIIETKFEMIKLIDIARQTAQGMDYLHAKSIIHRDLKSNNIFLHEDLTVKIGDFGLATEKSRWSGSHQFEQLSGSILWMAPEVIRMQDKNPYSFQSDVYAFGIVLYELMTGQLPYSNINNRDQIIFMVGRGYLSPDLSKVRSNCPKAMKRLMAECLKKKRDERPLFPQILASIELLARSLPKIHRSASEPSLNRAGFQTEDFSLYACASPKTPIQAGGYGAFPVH
Sequence of Dual specificity mitogen-activated protein kinase kinase 1 (Homo sapiens) (Q02750 whole entry): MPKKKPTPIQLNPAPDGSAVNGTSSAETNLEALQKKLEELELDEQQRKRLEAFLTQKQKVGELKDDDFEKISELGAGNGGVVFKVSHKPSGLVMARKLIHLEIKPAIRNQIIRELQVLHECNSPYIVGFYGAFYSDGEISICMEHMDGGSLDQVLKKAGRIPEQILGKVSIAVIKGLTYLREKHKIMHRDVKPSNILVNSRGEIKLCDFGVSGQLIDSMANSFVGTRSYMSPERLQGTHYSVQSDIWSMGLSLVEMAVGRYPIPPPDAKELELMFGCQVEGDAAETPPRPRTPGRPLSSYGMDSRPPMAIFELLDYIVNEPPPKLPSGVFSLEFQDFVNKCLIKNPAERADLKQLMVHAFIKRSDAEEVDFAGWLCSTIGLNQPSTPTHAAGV
Sequence of Serine/threonine-protein kinase pim-2 (Homo sapiens) (Q9P1W9 whole entry, looked up): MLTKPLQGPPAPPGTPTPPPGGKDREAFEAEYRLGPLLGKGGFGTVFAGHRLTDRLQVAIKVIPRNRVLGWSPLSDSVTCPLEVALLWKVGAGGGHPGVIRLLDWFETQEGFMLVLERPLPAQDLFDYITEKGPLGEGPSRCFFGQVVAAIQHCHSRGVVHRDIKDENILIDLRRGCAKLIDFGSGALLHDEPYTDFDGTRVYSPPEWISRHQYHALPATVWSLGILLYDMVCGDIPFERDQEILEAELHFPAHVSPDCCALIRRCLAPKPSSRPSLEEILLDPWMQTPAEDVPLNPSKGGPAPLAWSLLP

| pKi [1] | inhibition [2] [%] | inhibition [3] [%] | inhibition [4] [%] | inhibition [5] [%] | Ratio Ki(app) (Homo sapiens) | inhibition [6] [%] | inhibition [7] [%] | inhibition [8] [%] | pKi [9] | pIC50 [10] | pKi [11] | inhibition [12] [%] | inhibition [13] [%] | inhibition [14] [%] | pIC50 [15] | SMILES | further results |
| --- | --- | --- | --- | --- | --- | --- | --- | --- | --- | --- | --- | --- | --- | --- | --- | --- | --- |
| 7.19 | < 50 | < 50 | < 50 | < 50 | 10 | < 50 | < 50 | < 50 | < 6.30 | < 5.00 | 8.19 | < 50 | < 50 | < 50 | – | O=C(NCCN1CCOCC1)c1cn2cc(-c3cccc4[nH]ncc34)nc(N3CCOCC3)c2n1 | – |
| 6.39 | < 50 | < 50 | < 50 | < 50 | 9.5 | < 50 | < 50 | < 50 | < 6.30 | < 5.00 | 7.37 | < 50 | < 50 | < 50 | 6.71 | CS(=O)(=O)N1CCN(Cc2cn3c(C#N)c(-c4cccc5[nH]ncc45)nc(N4CCOCC4)c3n2)CC1 | – |
| 6.99 | < 50 | < 50 | < 50 | < 50 | 6 | < 50 | < 50 | < 50 | < 6.30 | < 5.00 | 7.77 | < 50 | < 50 | < 50 | – | CNC(=O)c1cn2cc(-c3cccc4[nH]ncc34)nc(N3CCOCC3)c2n1 | – |
| 6.68 | < 50 | < 50 | < 50 | < 50 | 3.2 | < 50 | < 50 | < 50 | < 6.30 | < 5.00 | 7.19 | < 50 | < 50 | < 50 | 6.84 | CS(=O)(=O)N1CCN(Cc2cn3c(Cl)c(-c4cccc5[nH]ncc45)nc(N4CCOCC4)c3n2)CC1 | remaining at 0.5 h, 1 µM [16]: 35%; inhibition at 10 µM (CYP2D6): < 25%; inhibition at 10 µM (CYP2C19): < 25%; inhibition at 10 µM (CYP2C9): < 25%; inhibition at 10 µM (CYP1A2): < 25%; remaining at 0.5 h, 1 µM [17]: 28%; inhibition at 10 µM (CYP3A4): < 25% |
| 7.36 | < 50 | < 50 | < 50 | < 50 | 12.2 | < 50 | < 50 | < 50 | < 6.30 | < 5.00 | 8.44 | < 50 | < 50 | < 50 | 7.46 | CN(C)CCCNC(=O)c1cn2cc(-c3cccc4[nH]ncc34)nc(N3CCOCC3)c2n1 | – |
| – | < 50 | < 50 | < 50 | < 50 | – | < 50 | < 50 | < 50 | < 6.30 | < 5.00 | – | < 50 | < 50 | < 50 | – | CS(=O)(=O)N1CCN(Cc2cn3cc(-c4cccc5[nH]ncc45)nc(N4CCOCC4)c3n2)CC1 | remaining at 0.5 h, 1 µM [16]: 48%; inhibition at 10 µM (CYP2D6): < 25%; inhibition at 10 µM (CYP2C19): < 25%; inhibition at 10 µM (CYP2C9): < 25%; inhibition at 10 µM (CYP1A2): < 25%; remaining at 0.5 h, 1 µM [17]: 32%; inhibition at 10 µM (CYP3A4): < 25% |
| 7.22 | < 50 | < 50 | < 50 | < 50 | 21.4 | < 50 | < 50 | < 50 | < 6.30 | < 5.00 | 8.55 | < 50 | < 50 | < 50 | 7.51 | COCCCNC(=O)c1cn2cc(-c3cccc4[nH]ncc34)nc(N3CCOCC3)c2n1 | – |
| 7.07 | < 50 | < 50 | < 50 | < 50 | 10.8 | < 50 | < 50 | < 50 | < 6.30 | < 5.00 | 8.10 | < 50 | < 50 | < 50 | 7.33 | CS(=O)(=O)N1CCN(Cc2nc3c(N4CCOCC4)nc(-c4cccc5[nH]ncc45)cn3c2Br)CC1 | – |
